Calls of active or inactive are those of the source. The calls are words filed in the database; no cut-off is given here.
Biological target: T1, Nucleotide-binding oligomerization domain-containing protein 1 (Homo sapiens) (UniProt Q9Y239)
T1 sequence (whole entry): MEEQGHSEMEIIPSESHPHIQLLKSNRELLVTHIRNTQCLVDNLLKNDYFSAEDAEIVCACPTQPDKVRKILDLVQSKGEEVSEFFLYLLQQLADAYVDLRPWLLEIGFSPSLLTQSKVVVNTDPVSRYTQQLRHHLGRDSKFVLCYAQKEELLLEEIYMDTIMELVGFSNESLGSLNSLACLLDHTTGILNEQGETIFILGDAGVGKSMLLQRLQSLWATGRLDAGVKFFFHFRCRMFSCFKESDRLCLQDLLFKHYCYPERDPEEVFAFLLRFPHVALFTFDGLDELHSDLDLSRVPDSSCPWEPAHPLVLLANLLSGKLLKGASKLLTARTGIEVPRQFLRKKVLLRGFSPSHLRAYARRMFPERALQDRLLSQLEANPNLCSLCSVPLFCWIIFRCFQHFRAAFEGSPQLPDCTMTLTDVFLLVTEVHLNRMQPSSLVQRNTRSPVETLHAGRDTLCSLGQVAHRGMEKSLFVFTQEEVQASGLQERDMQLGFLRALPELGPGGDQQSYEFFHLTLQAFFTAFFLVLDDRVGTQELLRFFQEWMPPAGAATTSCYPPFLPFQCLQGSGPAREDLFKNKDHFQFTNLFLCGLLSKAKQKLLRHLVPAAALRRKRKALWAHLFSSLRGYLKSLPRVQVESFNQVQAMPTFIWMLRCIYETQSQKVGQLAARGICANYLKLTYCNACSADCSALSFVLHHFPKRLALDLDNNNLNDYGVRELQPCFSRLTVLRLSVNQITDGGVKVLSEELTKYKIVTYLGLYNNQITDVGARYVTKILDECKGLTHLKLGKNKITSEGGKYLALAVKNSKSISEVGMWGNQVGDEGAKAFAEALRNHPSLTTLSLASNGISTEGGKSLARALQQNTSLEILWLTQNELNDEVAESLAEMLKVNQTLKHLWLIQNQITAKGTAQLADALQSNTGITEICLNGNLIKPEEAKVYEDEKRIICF
Assay: Agonist activity at NOD1 in HEK-Blue hNOD2 cells assessed as increase in NFkappaB transactivation-mediated SEAP activity measured after 18 hrs by spectrophotometric method
Format: cell-based
Details: HEK-Blue hNOD1, in the assay text read “HEK-Blue hNOD1 cells” for “HEK-Blue hNOD2 cells”
Summary of the method: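 Counter-screen in HEK-Blue NOD1 cells (HEK293 stably expressing human NOD1 plus an NF-κB-inducible SEAP reporter), seeded at 2.5 × 10^5 cells/mL in HEK-Blue detection medium. Compounds at 2 μM versus 0.1% DMSO vehicle, 18 h at 37 °C, 5% CO2. SEAP read as absorbance at 630 nm. Duplicates, at least two independent experiments.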

CCCCCCCCCCCCCCCCCC(=O)Oc1ccc(/C=C/C(=O)NCC(=O)N[C@H](C(=O)N[C@H](CCC(=O)OCC)C(=O)OCC)C(C)C)cc1OC
Activity: inactive

— ChEMBL document CHEMBL5038594, “Structural Fine-Tuning of Desmuramylpeptide NOD2 Agonists Defines Their In Vivo Adjuvant Activity” (J Med Chem, 2021)
